Measurements as given in ChEMBL document CHEMBL2311339, “Identification of GZD824 as an orally bioavailable inhibitor that targets phosphorylated and nonphosphorylated breakpoint cluster region-Abelson (Bcr-Abl) kinase and overcomes clinically acquired mutation-induced resistance against imatinib” (J Med Chem, 2013).
The source made the active and inactive calls. The rule behind the calls is not given here.

Assays:
[1] = Antitumor activity against mouse BA/F3 cells expressing BCR-ABL T315I mutant allografted in SCID mouse assessed as increase in median survival at 5 mg/kg/day, po qd for 10 days; assay type: functional, BaF3
In short: (§1)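 Ba/F3 Bcr-Abl T315I cells stably carrying firefly luciferase, in saline, were injected i.v. into SCID nude mice (2 × 10^6 cells/0.1 mL). Imaging began 5−7 days later: i.p. D-luciferin, halothane anaesthesia, images after 5 min. Mice were randomised by signal and dosed by oral gavage once daily for 10 days (5, 10, 20 mg/kg/day; imatinib 100 mg/kg; vehicle). Luminescence was quantified; survival by Kaplan−Meier with log-rank test.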

[2] = test system: BaF3; assay: Antitumor activity against mouse BA/F3 cells expressing BCR-ABL T315I mutant allografted in SCID mouse assessed as complete suppression of cell proliferation at 20 mg/kg/day, po qd for 10 days; assay type: functional, organism-based; in short: as §1
[3] = test system: BaF3; assay: Antitumor activity against mouse BA/F3 cells expressing BCR-ABL T315I mutant allografted in SCID mouse assessed as suppression of cell proliferation at 5 to 20 mg/kg/day, po qd for 10 days relative to untreated vehicle; assay type: functional, organism-based; in short: as §1
[4] = test system: BaF3; assay: Antitumor activity against mouse BA/F3 cells expressing BCR-ABL F317L mutant allografted in po dosed SCID mouse assessed as reduction of hepatosplenomegaly administered qd for 14 days; assay type: functional, organism-based
[5] = test system: BaF3; assay: Antitumor activity against mouse BA/F3 cells expressing BCR-ABL G250E mutant allografted in po dosed SCID mouse assessed as reduction of hepatosplenomegaly administered qd for 14 days; assay type: functional, organism-based
[6] = test system: Mus musculus; assay: Toxicity in human K562 cells xenografted mouse assessed as body weight loss relative to vehicle-treated control; assay type: organism-based; settings: in vivo
In short: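 K562 cells (2.5 × 10^7 cells/mL in normal saline, 0.2 mL) were injected subcutaneously into the right flank. Mice were randomized once mean tumor volume reached 100−200 mm3, n = 10 per group. Dosing was by oral gavage once daily for 14 days in 1% DMSO/22.5% Cremophor/7.5% ethanol/69% saline. Tumor volume (L × W²/2) and body weight were measured every 2 days; unpaired t test versus vehicle.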

[7] = test system: K562; assay: Antitumor activity against human K562 cells xenografted in mouse assessed as decrease in tumor recurrence at 5 to 10 mg/kg, po qd for 20 days; assay type: functional, organism-based
[8] = Plasma concentration in rat after 12 hrs; assay type: ADME
In short: (§2)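 Bismesylate salt given to rats as a single iv dose of 5 mg/kg or a single oral dose of 25 mg/kg. Plasma drug levels were followed over time to derive the PK parameters. The 12 h and 24 h plasma levels come from the oral 25 mg/kg dose.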

[9] = Mean residence time in rat at 25 mg/kg, po; assay type: ADME, organism-based; design: dose 25 mg/kg, route oral; settings: in vivo; in short: as §2
[10] = AUC (0 to t) in rat at 25 mg/kg, po; assay type: ADME, organism-based; design: dose 25 mg/kg, route oral; settings: plasma; in short: as §2
[11] = Volume of distribution at steady state in rat at 5 mg/kg, iv; assay type: ADME, organism-based; design: dose 5 mg/kg, route intravenous; settings: in vivo, read-out: Vdss
In short: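 Test compound given to rats as its bismesylate salt in a single dose, 5 mg/kg iv or 25 mg/kg by mouth. Plasma drug levels were monitored after dosing, and PK parameters including Vss were reported per route.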

[12] = Clearance in rat at 5 mg/kg, iv; assay type: ADME, organism-based; design: dose 5 mg/kg, route intravenous; settings: in vivo; in short: as §2
[13] = molecular target: Cytochrome P450 2C9 (Homo sapiens, UniProt P11712); assay: Inhibition of human recombinant CYP2C9 after 30 mins; assay type: ADME
[14] = molecular target: Cytochrome P450 2C19 (Homo sapiens, UniProt P33261); assay: Inhibition of human recombinant CYP2C19 after 30 mins; assay type: ADME
[15] = molecular target: Cytochrome P450 2E1 (Homo sapiens, UniProt P05181); assay: Inhibition of human recombinant CYP2E1 at 30 uM after 30 mins; assay type: ADME; settings: recombinant enzyme, 0.5 h
[16] = molecular target: Cytochrome P450 2D6 (Homo sapiens, UniProt P10635); assay: Inhibition of human recombinant CYP2D6 at 30 uM after 30 mins; assay type: ADME; settings: recombinant enzyme, 0.5 h
[17] = molecular target: Cytochrome P450 3A4 (Homo sapiens, UniProt P08684); assay: Inhibition of human recombinant CYP3A4 at 30 uM after 30 mins; assay type: ADME; settings: recombinant enzyme, 0.5 h
[18] = test system: HL-60; assay: Cytotoxicity against human HL60 cells […] assessed as growth inhibition after 72 hrs by CCK-8 assay; assay type: functional, cell-based; settings: HL-60, 72 h
In short: (§3)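 Log-phase human leukemia cells were seeded at about 3000 cells/well and treated 24 h later for 72 h. CCK-8 was then incubated with the cells for 3 h and read as OD450 − OD650. Viability was normalized to vehicle wells and cell-free blanks, and IC50 taken as the mean of three experiments.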

[19] = Cytotoxicity against human KU812 cells expressing BCR-ABL assessed as growth inhibition after 72 hrs by CCK-8 assay; assay type: functional, cell-based; settings: KU812, 72 h; in short: as §3
[20] = test system: K562; assay: Cytotoxicity against human K562 cells expressing BCR-ABL assessed as growth inhibition after 72 hrs by CCK-8 assay; assay type: functional, cell-based; settings: K562, 72 h; in short: as §3
[21] = Cytotoxicity against mouse BA/F3 cells expressing BCR-ABL H396R mutant assessed as growth inhibition after 72 hrs by CCK-8 assay; settings: BaF3, 72 h
[22] = Cytotoxicity against mouse BA/F3 cells expressing BCR-ABL E359V mutant assessed as growth inhibition after 72 hrs by CCK-8 assay; settings: BaF3, 72 h
[23] = Cytotoxicity against mouse BA/F3 cells expressing BCR-ABL M351T mutant assessed as growth inhibition after 72 hrs by CCK-8 assay; settings: BaF3, 72 h
[24] = Cytotoxicity against mouse BA/F3 cells expressing BCR-ABL F317L mutant assessed as growth inhibition after 72 hrs by CCK-8 assay; settings: BaF3, 72 h
[25] = Cytotoxicity against mouse BA/F3 cells expressing BCR-ABL E255K mutant assessed as growth inhibition after 72 hrs by CCK-8 assay; settings: BaF3, 72 h
[26] = molecular target: Proto-oncogene tyrosine-protein kinase receptor Ret (Homo sapiens) (UniProt P07949); assay: Binding affinity to RET (unknown origin) at 10 nM after 2 hrs by FRET assay
[27] = molecular target: Epithelial discoidin domain-containing receptor 1 (Homo sapiens) (UniProt Q08345); assay: Binding affinity to DDR1 (unknown origin) at 10 nM after 2 hrs by FRET assay
[28] = molecular target: Tyrosine-protein kinase ABL1 (Homo sapiens, UniProt P00519, M351T); assay: Binding affinity to phosphorylated ABL1 M351T mutant (unknown origin) after 1 hr
[29] = molecular target: Tyrosine-protein kinase ABL1 (Homo sapiens, UniProt P00519, E255K); assay: Binding affinity to phosphorylated ABL1 E255K mutant (unknown origin) after 1 hr
[30] = molecular target: Tyrosine-protein kinase ABL1 (Homo sapiens, UniProt P00519); assay: Binding affinity to non phosphorylated wild type ABL1 (unknown origin) after 1 hr
[31] = Cytotoxicity against mouse BA/F3 cells assessed as growth inhibition after 72 hrs by CCK-8 assay; settings: BaF3, 72 h
[32] = Cytotoxicity against mouse BA/F3 cells expressing wild type BCR-ABL assessed as growth inhibition after 72 hrs by CCK-8 assay; settings: BaF3, 72 h
[33] = cells; settings: Mus musculus, BaF3, 72 h
[34] = cells; settings: Mus musculus, BaF3, 72 h; remark: listed apart in the source

Chain of Cytochrome P450 3A4 (P08684 whole entry): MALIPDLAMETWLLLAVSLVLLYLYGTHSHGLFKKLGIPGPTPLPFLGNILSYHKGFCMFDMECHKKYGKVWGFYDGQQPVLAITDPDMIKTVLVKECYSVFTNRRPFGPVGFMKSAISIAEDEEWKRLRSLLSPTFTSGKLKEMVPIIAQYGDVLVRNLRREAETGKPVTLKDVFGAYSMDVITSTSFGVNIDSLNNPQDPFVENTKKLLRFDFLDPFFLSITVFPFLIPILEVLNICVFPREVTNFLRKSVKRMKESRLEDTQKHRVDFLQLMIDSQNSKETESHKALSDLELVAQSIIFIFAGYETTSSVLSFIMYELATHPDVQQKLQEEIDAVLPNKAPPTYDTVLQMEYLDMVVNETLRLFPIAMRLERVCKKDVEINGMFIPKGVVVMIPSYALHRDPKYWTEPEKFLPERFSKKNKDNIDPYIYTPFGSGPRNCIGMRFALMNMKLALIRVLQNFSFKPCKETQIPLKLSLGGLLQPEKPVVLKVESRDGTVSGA
Chain of Cytochrome P450 2C9 (P11712 whole entry): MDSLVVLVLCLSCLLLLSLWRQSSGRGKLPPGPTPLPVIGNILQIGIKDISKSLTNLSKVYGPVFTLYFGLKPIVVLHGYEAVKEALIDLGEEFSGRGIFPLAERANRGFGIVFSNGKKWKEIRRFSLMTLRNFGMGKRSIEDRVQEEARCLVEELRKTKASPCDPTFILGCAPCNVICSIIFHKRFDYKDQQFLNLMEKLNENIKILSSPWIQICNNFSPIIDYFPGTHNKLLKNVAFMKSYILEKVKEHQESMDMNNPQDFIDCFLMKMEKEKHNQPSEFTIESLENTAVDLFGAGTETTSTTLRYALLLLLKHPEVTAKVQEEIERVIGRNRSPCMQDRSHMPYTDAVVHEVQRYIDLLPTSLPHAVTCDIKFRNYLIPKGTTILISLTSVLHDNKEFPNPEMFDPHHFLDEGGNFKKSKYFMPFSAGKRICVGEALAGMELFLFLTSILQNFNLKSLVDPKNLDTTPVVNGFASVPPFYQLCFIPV
Chain of Epithelial discoidin domain-containing receptor 1 (Homo sapiens) (Q08345 whole entry, the tested form may be a part): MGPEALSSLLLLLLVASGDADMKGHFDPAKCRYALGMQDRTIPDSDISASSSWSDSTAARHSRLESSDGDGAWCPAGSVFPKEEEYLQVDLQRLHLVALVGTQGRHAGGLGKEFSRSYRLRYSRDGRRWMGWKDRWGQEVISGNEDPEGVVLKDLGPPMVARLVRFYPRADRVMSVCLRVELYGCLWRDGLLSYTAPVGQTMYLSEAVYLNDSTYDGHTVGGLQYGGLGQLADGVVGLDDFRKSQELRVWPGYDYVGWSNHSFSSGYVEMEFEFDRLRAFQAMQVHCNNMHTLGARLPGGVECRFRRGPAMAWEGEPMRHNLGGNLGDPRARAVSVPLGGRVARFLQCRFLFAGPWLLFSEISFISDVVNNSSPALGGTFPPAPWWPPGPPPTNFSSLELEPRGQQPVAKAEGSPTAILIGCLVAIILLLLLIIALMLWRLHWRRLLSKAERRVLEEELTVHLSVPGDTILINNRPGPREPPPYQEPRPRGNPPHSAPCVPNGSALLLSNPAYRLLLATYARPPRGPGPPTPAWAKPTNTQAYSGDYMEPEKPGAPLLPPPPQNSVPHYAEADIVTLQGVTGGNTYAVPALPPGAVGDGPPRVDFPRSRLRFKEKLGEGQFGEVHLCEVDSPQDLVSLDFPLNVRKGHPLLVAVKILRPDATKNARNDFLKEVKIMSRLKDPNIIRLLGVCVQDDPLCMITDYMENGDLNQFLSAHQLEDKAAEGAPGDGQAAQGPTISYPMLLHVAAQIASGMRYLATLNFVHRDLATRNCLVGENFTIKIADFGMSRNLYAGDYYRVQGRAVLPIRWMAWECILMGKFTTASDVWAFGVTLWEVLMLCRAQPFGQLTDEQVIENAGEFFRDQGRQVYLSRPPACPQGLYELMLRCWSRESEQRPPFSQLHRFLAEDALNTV
Chain of Proto-oncogene tyrosine-protein kinase receptor Ret (Homo sapiens) (P07949 whole entry, the tested form may be a part): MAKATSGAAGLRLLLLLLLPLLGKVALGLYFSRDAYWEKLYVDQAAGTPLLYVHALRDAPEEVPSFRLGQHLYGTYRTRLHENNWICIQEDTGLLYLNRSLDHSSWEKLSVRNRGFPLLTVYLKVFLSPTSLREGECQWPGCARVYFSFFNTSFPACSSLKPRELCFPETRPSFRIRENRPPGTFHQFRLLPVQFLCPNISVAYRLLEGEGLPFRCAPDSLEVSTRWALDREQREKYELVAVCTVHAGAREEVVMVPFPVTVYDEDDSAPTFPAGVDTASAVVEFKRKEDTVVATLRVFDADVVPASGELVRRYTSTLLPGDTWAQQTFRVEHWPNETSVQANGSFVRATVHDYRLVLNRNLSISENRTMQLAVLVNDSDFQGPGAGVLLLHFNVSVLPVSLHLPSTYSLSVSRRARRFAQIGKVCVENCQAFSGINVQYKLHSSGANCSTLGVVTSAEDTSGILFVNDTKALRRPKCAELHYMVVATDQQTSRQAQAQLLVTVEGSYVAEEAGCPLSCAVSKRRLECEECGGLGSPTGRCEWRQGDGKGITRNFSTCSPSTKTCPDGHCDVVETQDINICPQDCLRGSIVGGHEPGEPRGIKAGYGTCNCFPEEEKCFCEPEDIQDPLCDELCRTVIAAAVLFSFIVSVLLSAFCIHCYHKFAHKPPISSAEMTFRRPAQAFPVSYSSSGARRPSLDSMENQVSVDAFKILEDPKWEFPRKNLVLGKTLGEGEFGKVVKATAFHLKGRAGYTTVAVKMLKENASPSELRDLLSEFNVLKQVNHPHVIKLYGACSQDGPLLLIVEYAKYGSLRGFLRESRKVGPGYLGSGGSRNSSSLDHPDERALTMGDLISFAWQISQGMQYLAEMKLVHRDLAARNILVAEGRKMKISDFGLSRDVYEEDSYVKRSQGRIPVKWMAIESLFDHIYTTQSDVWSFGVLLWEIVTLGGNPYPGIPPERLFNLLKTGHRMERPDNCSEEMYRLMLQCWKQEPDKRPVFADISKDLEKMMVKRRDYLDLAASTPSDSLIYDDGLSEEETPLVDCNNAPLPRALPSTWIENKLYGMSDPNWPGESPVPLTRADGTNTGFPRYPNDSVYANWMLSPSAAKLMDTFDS
Chain of Cytochrome P450 2C19 (P33261 whole entry): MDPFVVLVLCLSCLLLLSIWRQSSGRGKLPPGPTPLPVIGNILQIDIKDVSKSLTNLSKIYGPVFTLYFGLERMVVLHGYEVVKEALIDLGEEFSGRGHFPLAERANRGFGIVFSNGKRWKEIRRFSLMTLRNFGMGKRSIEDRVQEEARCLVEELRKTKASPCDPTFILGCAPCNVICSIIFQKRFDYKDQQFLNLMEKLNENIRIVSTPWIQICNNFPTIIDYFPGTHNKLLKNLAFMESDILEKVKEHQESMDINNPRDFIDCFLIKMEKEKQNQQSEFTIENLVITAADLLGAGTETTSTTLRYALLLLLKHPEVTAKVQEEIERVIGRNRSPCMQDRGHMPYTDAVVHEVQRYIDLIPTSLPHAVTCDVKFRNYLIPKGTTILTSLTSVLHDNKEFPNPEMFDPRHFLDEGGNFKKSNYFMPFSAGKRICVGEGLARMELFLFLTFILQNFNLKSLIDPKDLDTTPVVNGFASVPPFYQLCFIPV
Chain of Cytochrome P450 2E1 (P05181 whole entry): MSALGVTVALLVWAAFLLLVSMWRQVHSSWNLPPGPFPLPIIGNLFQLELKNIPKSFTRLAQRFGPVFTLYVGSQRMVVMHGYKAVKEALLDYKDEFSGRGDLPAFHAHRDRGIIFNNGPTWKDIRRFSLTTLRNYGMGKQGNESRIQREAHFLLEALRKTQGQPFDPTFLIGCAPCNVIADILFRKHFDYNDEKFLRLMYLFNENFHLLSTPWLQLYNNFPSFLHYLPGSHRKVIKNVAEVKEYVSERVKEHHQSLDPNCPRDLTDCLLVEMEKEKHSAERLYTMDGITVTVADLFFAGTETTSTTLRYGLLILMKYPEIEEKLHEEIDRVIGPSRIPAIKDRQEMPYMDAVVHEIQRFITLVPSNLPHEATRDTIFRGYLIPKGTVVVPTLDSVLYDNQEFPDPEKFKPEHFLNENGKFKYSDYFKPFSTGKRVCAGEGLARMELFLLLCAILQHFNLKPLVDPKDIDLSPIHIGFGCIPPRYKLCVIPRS
Chain of Cytochrome P450 2D6 (P10635 whole entry): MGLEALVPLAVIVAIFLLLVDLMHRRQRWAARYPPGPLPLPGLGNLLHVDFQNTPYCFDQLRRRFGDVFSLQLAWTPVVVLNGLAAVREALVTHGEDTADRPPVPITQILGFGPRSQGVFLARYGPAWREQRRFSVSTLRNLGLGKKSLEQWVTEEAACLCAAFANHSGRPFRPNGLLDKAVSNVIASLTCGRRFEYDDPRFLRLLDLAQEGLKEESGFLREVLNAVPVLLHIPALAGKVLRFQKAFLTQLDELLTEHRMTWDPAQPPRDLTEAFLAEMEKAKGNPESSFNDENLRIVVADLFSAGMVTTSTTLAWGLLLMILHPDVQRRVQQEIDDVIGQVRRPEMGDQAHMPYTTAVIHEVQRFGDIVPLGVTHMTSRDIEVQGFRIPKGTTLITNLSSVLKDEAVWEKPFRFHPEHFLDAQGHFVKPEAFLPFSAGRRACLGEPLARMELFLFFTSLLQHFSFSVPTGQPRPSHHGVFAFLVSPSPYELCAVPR

With `Cc1ccc(C(=O)Nc2ccc(CN3CCN(C)CC3)c(C(F)(F)F)c2)cc1C#Cc1cnc2[nH]ncc2c1` [OLVEREMBATINIB] the Survival [1] was 23.7 days, the Activity [2] was “Active” and the Activity [3] was “Active”. The Activity [4] was “Active”, the Activity [5] was “Active” and the Activity [6] was under 5%. The Activity [7] was “Active”, the concentration at 12 h [8] was 270 nM and the MRT [9] was 17.9 h. It also gave an AUC(0-t) [10] of 6700 ng·h/mL, a Vd [11] of 13.7 L/kg and a clearance [12] of 28.3 mL/min/kg. The IC50 [13] was 110 nM, the IC50 [14] was 990 nM and the “inhibition (INH)” value [15] was “Not Active”. The “inhibition (INH)” value [16] was “Not Active”, the “inhibition (INH)” value [17] was “Not Active” and the IC50 [18] was 349 nM. It also gave an IC50 [19] of 0.13 nM, an IC50 [20] of 0.2 nM and an IC50 [21] of 5.5 nM. It also gave an IC50 [22] of 2.3 nM, an IC50 [23] of 0.2 nM and an IC50 [24] of 2.7 nM. For the same compound, the IC50 [25] was 3.5 nM, the Activity [26] was “inactive” and the Activity [27] was “inactive”. For the same compound, the Kd [28] was 0.23 nM, the Kd [29] was 0.28 nM and the Kd [30] was 0.32 nM. It also gave an IC50 [31] of 170 nM, an IC50 [32] of 1 nM and an IC50 [33] of 7.1 nM. The IC50 [34] was 6 nM.
